Screening results deposited in PubChem BioAssay by several laboratories.
MMP13 inh: MMP13 (human) collagenase inhibition; MMP-13 fTHP FRET cleavage, Mca fluorescence; inhibition, % at 4 µM; 65,000 compounds, 0.07% hits;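 active = inhibition above the mean of compound-free control plate wells plus 3 SD, cut at about 14% in these data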;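 note: 0% = DMSO wells and 100% = wells with reference MMP-13 inhibitor after basal subtraction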
Ecoli tolC: blocks growth of E. coli BW25113 tolC mutant; OD615; growth inhibition, % at 10 µM (by protocol); 65,000 compounds, 2.2% hits; AID 573;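 active = growth inhibition at or above a cutoff equal to the mean over every tested compound plus 3 SD, cut at about 60% in these data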;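 note: growth measured after 20 h incubation at 37 °C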
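Signal: optical density read at 615 nm; Assay system: E. coli ΔtolC::kan strain BW25113; Times: 20 h incubation with compound, 37 °C; Dosing: 10 µM final, single dose.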
AP ELISA ortho: orthogonal test for alternative complement pathway inhibitors; Human serum alternative complement pathway, LPS-coated ELISA, C3 deposition; tested in compound mixtures; inhibition, % at 5 µM; 62,000 compounds, 0.08% hits;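 active = inhibition above 30% in each of the two pooled mixtures holding the compound, so the lower value exceeds 30%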;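 note: 0% = serum in Mg-EGTA without compound and 100% = EDTA serum blank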
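Test system: human serum complement alternative pathway, C3 deposition onto LPS / Medium: Mg2+-EGTA GVB++ buffer containing human serum at 1:15 dilution / Probe or stimulus: Plate-bound LPS / Times: 1 h at 37 °C / Signal: ELISA with HRP anti-human C3 antibody, TMB substrate, absorbance 450 nm / Measure: percent inhibition / Repeats: two pool placements per compound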
BAP1 inh: inhibitors of human BAP1 deubiquitinase; Q92560; recombinant BAP1, Ub-AMC hydrolysis fluorescence kinetic; hits give low values; calls only at 20 µM; 72,000 compounds, 0.48% hits; AID 436;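 active = activity remaining at or below 50% of control, provided the compound also passes the data quality filters; inactive = the rest, including low values that fail the filters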;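 note: 100% = DMSO wells rate and 0% = substrate alone blank rate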
Ecoli WT expand: E. coli BW25113 growth inhibition, expanded screen; OD600 absorbance; 98,000 compounds, 0.15% hits; growth inhibition, % at 100 µM; AID 710;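 active = growth inhibition above about 50% at one test dose, limit read from the data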;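 note: growth measured after 20 h incubation at 37 °C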
E coli RNAP: Escherichia coli RNA polymerase inhibition | inhibition, %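 (tested at 10 µM)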 | E. coli RNA polymerase, fluorescence transcription assay | P0A8V2 | 62,000 compounds, 0.2% hits; in the data active = inhibition above about 20%;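 note: 0% = enzyme without compound and 100% = no enzyme blank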
Target sequence (P0A8V2 whole entry, looked up): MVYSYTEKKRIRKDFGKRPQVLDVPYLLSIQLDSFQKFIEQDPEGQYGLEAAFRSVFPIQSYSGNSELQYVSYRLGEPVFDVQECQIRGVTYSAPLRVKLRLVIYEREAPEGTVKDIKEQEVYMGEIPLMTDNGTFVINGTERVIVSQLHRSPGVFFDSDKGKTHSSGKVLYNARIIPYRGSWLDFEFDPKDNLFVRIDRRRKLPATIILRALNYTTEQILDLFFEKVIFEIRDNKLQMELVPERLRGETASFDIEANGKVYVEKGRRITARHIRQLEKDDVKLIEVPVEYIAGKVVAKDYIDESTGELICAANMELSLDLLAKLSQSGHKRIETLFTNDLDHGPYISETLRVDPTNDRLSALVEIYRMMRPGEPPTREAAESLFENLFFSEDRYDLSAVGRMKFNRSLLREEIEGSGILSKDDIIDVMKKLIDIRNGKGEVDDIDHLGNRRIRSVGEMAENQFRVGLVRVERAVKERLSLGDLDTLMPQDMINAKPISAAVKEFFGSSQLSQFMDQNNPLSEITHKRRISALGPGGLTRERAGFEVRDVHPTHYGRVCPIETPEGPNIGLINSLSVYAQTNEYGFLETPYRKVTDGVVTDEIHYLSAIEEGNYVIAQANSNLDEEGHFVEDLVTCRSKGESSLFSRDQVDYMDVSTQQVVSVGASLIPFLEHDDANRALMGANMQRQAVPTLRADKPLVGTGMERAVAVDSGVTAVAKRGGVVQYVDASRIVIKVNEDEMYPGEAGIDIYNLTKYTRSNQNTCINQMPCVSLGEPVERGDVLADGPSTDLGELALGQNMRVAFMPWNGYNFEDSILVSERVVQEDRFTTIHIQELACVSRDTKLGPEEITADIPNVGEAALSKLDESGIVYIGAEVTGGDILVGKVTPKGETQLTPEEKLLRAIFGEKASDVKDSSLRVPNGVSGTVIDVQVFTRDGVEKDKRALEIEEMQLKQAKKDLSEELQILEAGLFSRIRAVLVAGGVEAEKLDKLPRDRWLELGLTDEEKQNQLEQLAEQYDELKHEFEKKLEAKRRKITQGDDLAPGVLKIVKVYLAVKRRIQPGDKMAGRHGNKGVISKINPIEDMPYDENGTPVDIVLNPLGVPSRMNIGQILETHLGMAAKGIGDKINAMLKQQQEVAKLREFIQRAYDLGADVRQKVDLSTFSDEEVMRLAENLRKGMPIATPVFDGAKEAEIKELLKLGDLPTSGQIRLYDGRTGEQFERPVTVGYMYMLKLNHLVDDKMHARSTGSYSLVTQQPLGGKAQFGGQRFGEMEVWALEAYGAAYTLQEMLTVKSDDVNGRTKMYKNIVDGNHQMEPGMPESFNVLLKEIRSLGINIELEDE
Starred values were filed as active, the others as inactive. The sample as a whole holds a higher share of hits than the screen did.

Screening Cc1cccc(NC(=O)c2cnc3scc(C)n3c2=O)c1 returned MMP13 inh 1, Ecoli tolC 1, AP ELISA ortho -6, BAP1 inh inactive, Ecoli WT expand -4 and E coli RNAP -2.
`Oc1c(CN2CCCCC2)cc(COCc2ccccc2)c2cccnc12` gave MMP13 inh -2, Ecoli tolC 100*, AP ELISA ortho 14, BAP1 inh inactive, Ecoli WT expand 30 and E coli RNAP 7.
For CCCCCC/C(=N/O)c1ccccn1 the results were MMP13 inh 0, Ecoli tolC 100*, AP ELISA ortho -13, BAP1 inh inactive, Ecoli WT expand 37 and E coli RNAP 8.
`CCn1cc(C(=O)OC(C)C(=O)Nc2c(C)n(C)n(-c3ccccc3)c2=O)c(=O)c2ccc(C)nc21` (centres undefined) gave MMP13 inh 4, Ecoli tolC 99*, AP ELISA ortho 17, BAP1 inh inactive, Ecoli WT expand 26 and E coli RNAP -8.
Screening Cc1ccc(Cl)cc1N1CCN(Cc2nnnn2Cc2ccco2)CC1 returned MMP13 inh 2, Ecoli tolC 65*, AP ELISA ortho 7, BAP1 inh inactive, Ecoli WT expand -15 and E coli RNAP 4.
For O=C(O)Cn1c(-c2ccccc2)nc2ccccc21 the results were MMP13 inh -5, Ecoli tolC -25, AP ELISA ortho 15, BAP1 inh inactive, Ecoli WT expand 0 and E coli RNAP 10.
For Cc1ccc2c(c1)c(C)c(C)n2CC(O)Cn1nc(C)c(Br)c1C (centres undefined) the results were MMP13 inh 1, Ecoli tolC 82*, BAP1 inh inactive and Ecoli WT expand -8.
`COc1ccc(-c2[nH]ncc2-c2cnn(-c3ccccc3)c2)c(O)c1` gave Ecoli tolC 93*, AP ELISA ortho 5, Ecoli WT expand 1 and E coli RNAP 7.
`CS(=O)(=O)N(CC(=O)Nc1ccc2c(c1)OCCO2)Cc1ccccc1` gave MMP13 inh 4, Ecoli tolC 8, AP ELISA ortho 1, BAP1 inh inactive, Ecoli WT expand 4 and E coli RNAP 10.
`Clc1ccccc1/C=N/c1cc(-c2ccccc2)nn1-c1ccccc1` gave Ecoli WT expand -17.
Screening O=c1nc2n3ccccc3ncc-2s1 returned BAP1 inh inactive.
Cc1ccc(O)c(C(=O)CC(=O)c2cccc(F)c2)c1 was read as MMP13 inh 2, Ecoli tolC 100*, AP ELISA ortho 5, BAP1 inh inactive, Ecoli WT expand 16 and E coli RNAP 3.
CN(C)c1ccc(-c2nn3c(-c4ccncc4)nnc3s2)cc1 was read as MMP13 inh -10, Ecoli tolC 84*, AP ELISA ortho 8, BAP1 inh inactive and E coli RNAP 7.
`COc1ccc(-c2[nH]ncc2Oc2ccccc2OC)c(O)c1` gave MMP13 inh 4, Ecoli tolC 99*, AP ELISA ortho 11, BAP1 inh inactive, Ecoli WT expand 8 and E coli RNAP 3.
Screening Cc1cc(NC(=O)CSc2cn(CCNC(=O)c3ccccc3)c3ccccc23)no1 returned MMP13 inh 2, Ecoli tolC 6, AP ELISA ortho 13, BAP1 inh inactive, Ecoli WT expand -16 and E coli RNAP 3.
`CCOc1ccc(-c2nnc(NC(=O)c3ccc(OCC(C)C)c(OC)c3)o2)cc1` gave MMP13 inh 0, Ecoli tolC 100*, AP ELISA ortho 11, Ecoli WT expand 9 and E coli RNAP 4.
COc1ccc(Cl)cc1N(C)C(=O)CCc1nc(-c2ccc(C)cc2)no1 was read as MMP13 inh -6, Ecoli tolC 90*, AP ELISA ortho 0, BAP1 inh inactive, Ecoli WT expand -24 and E coli RNAP 7.
COc1ccc(C(=O)Nn2cnc3scc(-c4cccs4)c3c2=O)c(O)c1 was read as MMP13 inh -1, Ecoli tolC 75*, AP ELISA ortho -6, BAP1 inh inactive, Ecoli WT expand -5 and E coli RNAP 8.
Cc1cccc(S(=O)(=O)Nc2nc3ccccc3nc2NCc2ccco2)c1 was read as MMP13 inh -8, Ecoli tolC 75*, AP ELISA ortho 10, Ecoli WT expand -3 and E coli RNAP 8.
For C=CCn1c(=O)c(C(=O)Nc2ccc(O)cc2)c(O)c2ccccc21 the results were BAP1 inh inactive.
Cc1ccc(O)c(-c2cc(C(F)(F)C(F)F)[nH]n2)c1 was read as MMP13 inh -6, Ecoli tolC 37, AP ELISA ortho 7, Ecoli WT expand 34 and E coli RNAP 4.
For NCCCc1nc2c(ccc3ccccc32)[nH]1 the results were BAP1 inh inactive.
COc1cc(NC(=O)COc2ccccc2C(C)(C)C)c(OC)cc1Cl was read as BAP1 inh inactive.
O=C(CSc1nnnn1C1CCCCC1)Nc1nc2c(s1)CCCC2 was read as MMP13 inh 7, Ecoli tolC 98*, AP ELISA ortho -1, BAP1 inh inactive, Ecoli WT expand 3 and E coli RNAP 8.
`O=C(Nc1nc2ccccc2n1CCOc1ccccc1)c1ccco1` gave MMP13 inh -3, Ecoli tolC -8, AP ELISA ortho 4, BAP1 inh inactive, Ecoli WT expand -2 and E coli RNAP 1.
CCOc1cccc(NC(=O)C2CC(=O)N(C)C(=Nc3ccccc3)S2)c1 (centres undefined) was read as MMP13 inh -6, Ecoli tolC 57, AP ELISA ortho 10, BAP1 inh inactive, Ecoli WT expand -4 and E coli RNAP -4.
Cc1ccc2nc(NC(=O)CN(C)S(=O)(=O)c3ccc(Br)s3)sc2c1 was read as MMP13 inh 3, Ecoli tolC 81*, AP ELISA ortho 10, BAP1 inh inactive, Ecoli WT expand -10 and E coli RNAP -5.
`CCc1ccccc1N(C)C(=O)CCc1nc(-c2ccc(C)cc2)no1` gave MMP13 inh 1, Ecoli tolC 100*, AP ELISA ortho 8, BAP1 inh inactive, Ecoli WT expand -14 and E coli RNAP 0.
Cc1cc(C)c2[nH]c(=O)c(C(c3nnnn3CC3CCCO3)N3CCCC(C)C3)cc2c1 (centres undefined) was read as MMP13 inh -9, Ecoli tolC 62*, AP ELISA ortho -15, BAP1 inh inactive, Ecoli WT expand -4 and E coli RNAP 4.
`CCOC(=O)c1c(NC(=O)CSc2nnc(C)c(=O)[nH]2)sc2c1CCN(C)C2` gave BAP1 inh inactive.
CC12CCC(C(=O)N3CCCC3)(CC1=O)C2(C)C (centres undefined) was read as BAP1 inh inactive.
